These results are taken from ChEMBL document CHEMBL1150247, “Structural determinants for affinity enhancement of a dual antagonist peptide entry inhibitor of human immunodeficiency virus type-1” (J Med Chem, 2008).

The nature of series [1]: Binding affinity to immobilized HIV1 YU2 gp120 by surface plasmon resonance method. The arrangement: species or system Human immunodeficiency virus 1. The method, boiled down: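 YU2 gp120 (Drosophila S2-expressed, F105-affinity purified) amine-coupled to CM5 chip (~4000 RU); peptides in PBS injected at 15 μL/min, 5 min association, 5 min dissociation. Buffer and anti-IL5Rα 2B6R control-surface responses subtracted; kinetic constants fitted in BIAevaluation.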

The nature of series [2]: Inhibition of HIV1 YU2 gp120 binding to immobilized CD4 by surface plasmon resonance method. Set-up: species or system Human immunodeficiency virus 1.
Series [3] is described as follows: Inhibition of HIV1 YU2 gp120 binding to immobilized CD4 binding site specific b6 monoclonal antibody by surface plasmon resonance method. The arrangement: species or system Human immunodeficiency virus 1.
The nature of series [4]: Inhibition of HIV1 YU2 gp120 binding to immobilized CD4 binding site specific immunoglobulin G b12 monoclonal antibody by surface plasmon resonance method. The arrangement: species or system Human immunodeficiency virus 1.
A short description of series [5]: Inhibition of HIV1 YU2 gp120 binding to immobilized CD4 binding site specific F105 monoclonal antibody by surface plasmon resonance method. Set-up: species or system Human immunodeficiency virus 1.
Series [6] is described as follows: Cytotoxicity against CCR5 expressing human P4 cells after 2 hrs by MTT assay. In kind it is cell-based. Conditions: p4, 2 h. Put shortly: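 P4-CCR5 cells seeded 4×10^4/well ~18 h ahead, exposed 2 h to varying peptide concentrations, washed, then viability by MTT; triplicate in two independent assays.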
On the technique in general: Tetrazolium assays rely on reduction of a dye to a coloured formazan, in cell work by metabolically active cells.

Series [7] has as its system Human immunodeficiency virus 1. The experiment in a line: Antiviral activity against HIV1 BaL in CCR5 expressing P4 cells after 2 hrs. In kind it is functional, organism-based. Conditions: Human immunodeficiency virus 1, BaL, P4, 2 h. Put shortly: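 P4-CCR5 cells (DMEM, 10% FBS, puromycin) seeded 1.2×10^4/well ~18 h ahead; exposed 2 h to HIV-1 BaL plus peptide, washed, cultured 46 more h; infection read by β-galactosidase reporter assay. Infectivity relative to mock-treated infected cells; IC50 from sigmoidal dose-response fit; two independent experiments combined.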

Series [8] can be described thus: Inhibition of HIV1 YU2 gp120 binding to immobilized CD4 induced 17b monoclonal antibody by surface plasmon resonance method. Set-up: species or system Human immunodeficiency virus 1.

As for `CC[C@H](C)[C@H](NC(=O)[C@@H](N)CCCNC(=N)N)C(=O)N[C@@H](CC(N)=O)C(=O)N[C@@H](CC(N)=O)C(=O)N[C@H](C(=O)N1C[C@@H](n2cc(-c3cccc(C)c3)nn2)C[C@H]1C(=O)N[C@@H](Cc1c[nH]c2ccccc12)C(=O)N[C@@H](CO)C(=O)N[C@@H](CCC(=O)O)C(=O)N[C@@H](C)C(=O)N[C@@H](CCSC)C(=O)N[C@@H](CCSC)C(=O)O)[C@@H](C)CC`, the Kd (commonly the constant that tells how readily two partners part at equilibrium) in series [1] was 83 nM.

In the case of `CC[C@H](C)[C@H](NC(=O)[C@@H](N)CCCNC(=N)N)C(=O)N[C@@H](CC(N)=O)C(=O)N[C@@H](CC(N)=O)C(=O)N[C@H](C(=O)N1C[C@@H](n2cc(Cn3nnc4ccccc43)nn2)C[C@H]1C(=O)N[C@@H](Cc1c[nH]c2ccccc12)C(=O)N[C@@H](CO)C(=O)N[C@@H](CCC(=O)O)C(=O)N[C@@H](C)C(=O)N[C@@H](CCSC)C(=O)N[C@@H](CCSC)C(=O)O)[C@@H](C)CC`, the Kd in series [1] was found to be 388 nM.

Compound `CC[C@H](C)[C@H](NC(=O)[C@@H](N)CCCNC(=N)N)C(=O)N[C@@H](CC(N)=O)C(=O)N[C@@H](CC(N)=O)C(=O)N[C@H](C(=O)N1C[C@@H](n2cc(-c3ccc(F)cc3)nn2)C[C@H]1C(=O)N[C@@H](Cc1c[nH]c2ccccc12)C(=O)N[C@@H](CO)C(=O)N[C@@H](CCC(=O)O)C(=O)N[C@@H](C)C(=O)N[C@@H](CCSC)C(=O)N[C@@H](CCSC)C(=O)O)[C@@H](C)CC` yielded a Kd in series [1] of 91 nM.

`CC[C@H](C)[C@H](NC(=O)[C@@H](N)CCCNC(=N)N)C(=O)N[C@@H](CC(N)=O)C(=O)N[C@@H](CC(N)=O)C(=O)N[C@H](C(=O)N1C[C@@H](n2cc(-c3cc(C)ccc3C)nn2)C[C@H]1C(=O)N[C@@H](Cc1c[nH]c2ccccc12)C(=O)N[C@@H](CO)C(=O)N[C@@H](CCC(=O)O)C(=O)N[C@@H](C)C(=O)N[C@@H](CCSC)C(=O)N[C@@H](CCSC)C(=O)O)[C@@H](C)CC` gave a Kd in series [1] of 741 nM.

On to `CC[C@H](C)[C@H](NC(=O)[C@@H](N)CCCNC(=N)N)C(=O)N[C@@H](CC(N)=O)C(=O)N[C@@H](CC(N)=O)C(=O)N[C@H](C(=O)N1C[C@@H](n2cc(-c3ccc(OC)cc3)nn2)C[C@H]1C(=O)N[C@@H](Cc1c[nH]c2ccccc12)C(=O)N[C@@H](CO)C(=O)N[C@@H](CCC(=O)O)C(=O)N[C@@H](C)C(=O)N[C@@H](CCSC)C(=O)N[C@@H](CCSC)C(=O)O)[C@@H](C)CC`, for which, in series [1], the Kd turned out to be 154 nM.

Regarding `CC[C@H](C)[C@H](NC(=O)[C@@H](N)CCCNC(=N)N)C(=O)N[C@@H](CC(N)=O)C(=O)N[C@@H](CC(N)=O)C(=O)N[C@H](C(=O)N1C[C@@H](n2cc(CSc3ccccc3)nn2)C[C@H]1C(=O)N[C@@H](Cc1c[nH]c2ccccc12)C(=O)N[C@@H](CO)C(=O)N[C@@H](CCC(=O)O)C(=O)N[C@@H](C)C(=O)N[C@@H](CCSC)C(=O)N[C@@H](CCSC)C(=O)O)[C@@H](C)CC`, in series [1], binding was put at a Kd of 115 nM.

On to `CC[C@H](C)[C@H](NC(=O)[C@@H](N)CCCNC(=N)N)C(=O)N[C@@H](CC(N)=O)C(=O)N[C@@H](CC(N)=O)C(=O)N[C@H](C(=O)N1C[C@@H](n2cc(-c3cccc4ccccc34)nn2)C[C@H]1C(=O)N[C@@H](Cc1c[nH]c2ccccc12)C(=O)N[C@@H](CO)C(=O)N[C@@H](CCC(=O)O)C(=O)N[C@@H](C)C(=O)N[C@@H](CCSC)C(=O)N[C@@H](CCSC)C(=O)O)[C@@H](C)CC`, for which binding in series [1] was characterised by a dissociation constant (Kd) of 54 nM.

In turn, `CC[C@H](C)[C@H](NC(=O)[C@@H](N)CCCNC(=N)N)C(=O)N[C@@H](CC(N)=O)C(=O)N[C@@H](CC(N)=O)C(=O)N[C@H](C(=O)N1C[C@@H](n2cc(C3=CCCCC3)nn2)C[C@H]1C(=O)N[C@@H](Cc1c[nH]c2ccccc12)C(=O)N[C@@H](CO)C(=O)N[C@@H](CCC(=O)O)C(=O)N[C@@H](C)C(=O)N[C@@H](CCSC)C(=O)N[C@@H](CCSC)C(=O)O)[C@@H](C)CC` had a Kd in series [1] of 98 nM.

For `CCc1ccc(-c2cn([C@H]3C[C@@H](C(=O)N[C@@H](Cc4c[nH]c5ccccc45)C(=O)N[C@@H](CO)C(=O)N[C@@H](CCC(=O)O)C(=O)N[C@@H](C)C(=O)N[C@@H](CCSC)C(=O)N[C@@H](CCSC)C(=O)O)N(C(=O)[C@@H](NC(=O)[C@H](CC(N)=O)NC(=O)[C@H](CC(N)=O)NC(=O)[C@@H](NC(=O)[C@@H](N)CCCNC(=N)N)[C@@H](C)CC)[C@@H](C)CC)C3)nn2)cc1`, the IC50 (in general, the concentration needed to halve the response being measured) stood at 146 nM in series [2]; 235 nM in series [3]; 191 nM in series [4]; 137 nM in series [5]; 418 nM in series [7]; 177 nM in series [8]. In series [1], this compound gave a Kd of 9 nM. Also, in series [6], the Activity entry was “Non-toxic”.

As for `CC[C@H](C)[C@H](NC(=O)[C@@H](N)CCCNC(=N)N)C(=O)N[C@@H](CC(N)=O)C(=O)N[C@@H](CC(N)=O)C(=O)N[C@H](C(=O)N1C[C@@H](n2cc(-c3ccccc3OC)nn2)C[C@H]1C(=O)N[C@@H](Cc1c[nH]c2ccccc12)C(=O)N[C@@H](CO)C(=O)N[C@@H](CCC(=O)O)C(=O)N[C@@H](C)C(=O)N[C@@H](CCSC)C(=O)N[C@@H](CCSC)C(=O)O)[C@@H](C)CC`, in series [1], the Kd worked out at 14000 nM.

With `CC[C@H](C)[C@H](NC(=O)[C@@H](N)CCCNC(=N)N)C(=O)N[C@@H](CC(N)=O)C(=O)N[C@@H](CC(N)=O)C(=O)N[C@H](C(=O)N1C[C@@H](n2cc(-c3ccc(N)cc3)nn2)C[C@H]1C(=O)N[C@@H](Cc1c[nH]c2ccccc12)C(=O)N[C@@H](CO)C(=O)N[C@@H](CCC(=O)O)C(=O)N[C@@H](C)C(=O)N[C@@H](CCSC)C(=O)N[C@@H](CCSC)C(=O)O)[C@@H](C)CC`, in series [1], the Kd came to 437 nM.

`CC[C@H](C)[C@H](NC(=O)[C@@H](N)CCCNC(=N)N)C(=O)N[C@@H](CC(N)=O)C(=O)N[C@@H](CC(N)=O)C(=O)N[C@H](C(=O)N1C[C@@H](n2cc(-c3ccccc3N)nn2)C[C@H]1C(=O)N[C@@H](Cc1c[nH]c2ccccc12)C(=O)N[C@@H](CO)C(=O)N[C@@H](CCC(=O)O)C(=O)N[C@@H](C)C(=O)N[C@@H](CCSC)C(=O)N[C@@H](CCSC)C(=O)O)[C@@H](C)CC` had a Kd in series [1] of 25000 nM.

As for `CC[C@H](C)[C@H](NC(=O)[C@@H](N)CCCNC(=N)N)C(=O)N[C@@H](CC(N)=O)C(=O)N[C@@H](CC(N)=O)C(=O)N[C@H](C(=O)N1C[C@@H](n2cc(-c3ccccc3C)nn2)C[C@H]1C(=O)N[C@@H](Cc1c[nH]c2ccccc12)C(=O)N[C@@H](CO)C(=O)N[C@@H](CCC(=O)O)C(=O)N[C@@H](C)C(=O)N[C@@H](CCSC)C(=O)N[C@@H](CCSC)C(=O)O)[C@@H](C)CC`, the Kd in series [1] was 128 nM.

Take `CC[C@H](C)[C@H](NC(=O)[C@@H](N)CCCNC(=N)N)C(=O)N[C@@H](CC(N)=O)C(=O)N[C@@H](CC(N)=O)C(=O)N[C@H](C(=O)N1C[C@@H](n2cc(-c3ccc(F)c(C)c3)nn2)C[C@H]1C(=O)N[C@@H](Cc1c[nH]c2ccccc12)C(=O)N[C@@H](CO)C(=O)N[C@@H](CCC(=O)O)C(=O)N[C@@H](C)C(=O)N[C@@H](CCSC)C(=O)N[C@@H](CCSC)C(=O)O)[C@@H](C)CC`: in series [1], the Kd was found to be 38 nM.

With `CC[C@H](C)[C@H](NC(=O)[C@@H](N)CCCNC(=N)N)C(=O)N[C@@H](CC(N)=O)C(=O)N[C@@H](CC(N)=O)C(=O)N[C@H](C(=O)N1C[C@@H](n2cc(-c3cc(C)c(C)cc3C)nn2)C[C@H]1C(=O)N[C@@H](Cc1c[nH]c2ccccc12)C(=O)N[C@@H](CO)C(=O)N[C@@H](CCC(=O)O)C(=O)N[C@@H](C)C(=O)N[C@@H](CCSC)C(=O)N[C@@H](CCSC)C(=O)O)[C@@H](C)CC`, in series [1], the dissociation constant (Kd) worked out at 160 nM.

As to `CC[C@H](C)[C@H](NC(=O)[C@@H](N)CCCNC(=N)N)C(=O)N[C@@H](CC(N)=O)C(=O)N[C@@H](CC(N)=O)C(=O)N[C@H](C(=O)N1C[C@@H](n2cc(-c3ccc(CCc4ccccc4)cc3)nn2)C[C@H]1C(=O)N[C@@H](Cc1c[nH]c2ccccc12)C(=O)N[C@@H](CO)C(=O)N[C@@H](CCC(=O)O)C(=O)N[C@@H](C)C(=O)N[C@@H](CCSC)C(=O)N[C@@H](CCSC)C(=O)O)[C@@H](C)CC`, the IC50 in series [2] is 99 nM; in series [3], 85 nM; in series [4] it was 65 nM; in series [5] it was 23 nM; in series [7], 610000 nM; in series [8], 129 nM. In series [6], the Activity entry is “Non-toxic”.

In series [1], `CC[C@H](C)[C@H](NC(=O)[C@@H](N)CCCNC(=N)N)C(=O)N[C@@H](CC(N)=O)C(=O)N[C@@H](CC(N)=O)C(=O)N[C@H](C(=O)N1C[C@H](n2cc(-c3ccccc3)nn2)C[C@H]1C(=O)N[C@@H](Cc1c[nH]c2ccccc12)C(=O)N[C@@H](CO)C(=O)N[C@@H](CCC(=O)O)C(=O)N[C@@H](C)C(=O)N[C@@H](CCSC)C(=O)N[C@@H](CCSC)C(=O)O)[C@@H](C)CC` registered a Kd of 2700 nM.

On to `CC[C@H](C)[C@H](NC(=O)[C@@H](N)CCCNC(=N)N)C(=O)N[C@@H](CC(N)=O)C(=O)N[C@@H](CC(N)=O)C(=O)N[C@H](C(=O)N1C[C@@H](n2cc(-c3ccccc3CO)nn2)C[C@H]1C(=O)N[C@@H](Cc1c[nH]c2ccccc12)C(=O)N[C@@H](CO)C(=O)N[C@@H](CCC(=O)O)C(=O)N[C@@H](C)C(=O)N[C@@H](CCSC)C(=O)N[C@@H](CCSC)C(=O)O)[C@@H](C)CC`, for which, in series [1], binding was characterised by a dissociation constant (Kd) of 1930 nM.
